# “And” between values parts separate entries of the source, which are not always exact repeats. Equal entries are not always repeated. Positions of bridges follow the written chain, without caps; N, C: chain ends. Non-standard residues stand in square brackets, D forms with d. Residues, ends and D or L forms follow the SMILES beside them. dPhe(4-Cl) = N[C@H](Cc1ccc(Cl)cc1)C(=O)O; d2Nal = N[C@H](Cc1ccc2ccccc2c1)C(=O)O; d3Pal = N[C@H](Cc1cccnc1)C(=O)O
# Experiments:
# Assay type in all cases: functional
# Rattus norvegicus [1] = experiment: Effect of oral administration of compound (3 mg) on LH secretion by castrated male rats; ng of LH/mL
# Procedure, shortened: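 Adult Sprague-Dawley male rats, castrated under light ether anesthesia 7-10 days before assay. Peptide dissolved in 2 N HOAc, then diluted in 0.1% BSA-0.04 M phosphate buffer pH 7.4. Given by gavage tube (0.5 mL) under ether. Blood sampled before treatment and 5 h after. Plasma LH in ng/mL, mean ± SEM, five rats per treatment.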
# Rattus norvegicus [2] = species: Rattus norvegicus; experiment: Effect on GnRH-induced LH secretion in intact male rats at 100 ug of compound along with 50 ng of GnRH; ng of LH/mL
# Procedure, shortened: (§1)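 Intact adult male Sprague-Dawley rats. Antagonist injected iv into the jugular vein (1 mL) under ether, immediately before GnRH. Peptide dissolved in 2 N HOAc, then diluted in 0.1% BSA-0.04 M phosphate buffer pH 7.4. Blood taken 10 min after injection. Plasma LH in ng/mL ± SEM, six rats per treatment.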
# Rattus norvegicus [3] = species: Rattus norvegicus; experiment: Effect on GnRH-induced LH secretion in intact male rats at 25 ug of compound along with 50 ng of GnRH; ng of LH/mL; procedure, shortened: as §1
# Rattus norvegicus [4] = experiment: In vivo antiovulatory assay (AOA) carried out in rats injected sc
# Procedure, shortened: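 Antiovulatory assay following Corbin and Beattie. Cycling rats injected sc at noon on proestrus with peptide dissolved in saline (200 μL). Dose in micrograms; read-out is the number of rats ovulating out of the total.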
smiles,measurement,setting,value
CC(=O)N[C@H](Cc1ccc2ccccc2c1)C(=O)N[C@H](Cc1ccc(Cl)cc1)C(=O)N[C@H](Cc1cccnc1)C(=O)N[C@H]1CSSC[C@@H](C(N)=O)NC(=O)[C@@H]2CCCN2C(=O)[C@H](CCCNC(=N)N)NC(=O)[C@H](CC(C)C)NC(=O)[C@@H](Cc2cccnc2)NC(=O)[C@H](CCCNC(=N)N)NC1=O (Ac-[d2Nal][dPhe(4-Cl)][d3Pal]CR[d3Pal]LRPC-NH2; disulfide 4-10),Activity,Rattus norvegicus [1],8.31
same,Activity,Rattus norvegicus [2],1.4
same,Activity,Rattus norvegicus [3],1.62
same,Dose,Rattus norvegicus [4],10 µg and 25 µg
